Source: ChEMBL document CHEMBL1134691, “3-Phenyl-5-acyloxymethyl-2H,5H-furan-2-ones: synthesis and biological activity of a novel group of potential antifungal drugs” (2001)
In brackets after ≈: the same amount, converted by molar mass.

What was measured:
Pichia kudriavzevii [1] = assay: Inhibition of Candida krusei E28 growth for 48 hours in vitro.; format: functional; conditions: Pichia kudriavzevii, 48 h; read-out: MIC
Summary of the method: (§1)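 NCCLS M27-A broth microdilution in RPMI 1640 with L-glutamine and 0.165 M MOPS, pH 7.0. Isolates kept on Sabouraud dextrose agar. Inoculum 5 × 10^3 cfu/mL final. Compounds were diluted in DMSO (≤2% final) and tested in 2-fold dilutions of 1000–0.24 µmol/L. Incubation at 35 °C, OD540 read at 24 and 48 h. MIC = 80% growth inhibition versus control; assays run twice in duplicate.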

Candida albicans [2] = assay: Inhibition of Candida albicans ATCC 44859 growth for 24 hours in vitro.; format: functional; conditions: Candida albicans, ATCC 44859, 24 h; read-out: MIC; summary of the method: as §1
Trichosporon beigelii [3] = assay: Inhibition of Trichosporon beigelli 1188 for 48 hours in vitro.; format: functional; conditions: Trichosporon beigelii, 48 h; read-out: MIC
Summary of the method: (§2)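 Microdilution following NCCLS M27-A. Medium: RPMI 1640 with L-glutamine, 0.165 M MOPS, pH 7.0. Final inoculum 5 × 10^3 cfu/mL. Compounds dissolved in DMSO, final ≤2%, serially halved from 1000 to 0.24 µmol/L. Incubated at 35 °C and read at 24 and 48 h. MIC defined as 80% inhibition of control growth; run twice in duplicate.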

Candida albicans [4] = assay: Inhibition of Candida albicans ATCC 90028 for 48 hours in vitro.; format: functional; conditions: Candida albicans, ATCC 90028, 48 h; read-out: MIC; summary of the method: as §1
Aspergillus fumigatus [5] = assay: Inhibition of Aspergillus fumigatus 231 growth for 24 hours in vitro.; format: functional; conditions: Aspergillus fumigatus, 24 h; read-out: MIC
Summary of the method: (§3)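 Filamentous isolates tested by microdilution per NCCLS M27-A in RPMI 1640 plus L-glutamine, buffered with 0.165 M MOPS to pH 7.0. Final inoculum 5 × 10^3 cfu/mL. Compounds in DMSO (final ≤2%), 2-fold series over 1000–0.24 µmol/L. Plates held at 35 °C and read visually after 24 and 48 h. MIC taken as 80% inhibition of control growth; determined twice in duplicate.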

Nakaseomyces glabratus [6] = assay: Inhibition of Candida glabrata 20/I growth for 24 hours in vitro.; format: functional; conditions: Nakaseomyces glabratus, 24 h; read-out: MIC; summary of the method: as §1
[7] = Inhibition of Trichophyton mentagrophytes 445 growth for 120 hours in vitro.; format: functional, Arthroderma benhamiae; conditions: Trichophyton benhamiae, 120 h; read-out: MIC
Summary of the method: (§4)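 Dermatophyte grown in MOPS-buffered (0.165 M, pH 7.0) RPMI 1640 containing L-glutamine, in an M27-A microdilution format. Inoculum 5 × 10^3 cfu/mL final. Compounds from DMSO stocks (≤2% final), 2-fold dilutions 1000–0.24 µmol/L. Incubated at 35 °C, growth judged visually at 72 and 120 h. MIC endpoint is 80% inhibition relative to control; measured twice in duplicate.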

Candida parapsilosis [8] = assay: Inhibition of Candida parapsilosis ATCC 22019 growth for 48 hours in vitro.; format: functional; conditions: Lodderomyces parapsilosis, ATCC 22019, 48 h; read-out: MIC; summary of the method: as §1
Clavispora lusitaniae [9] = assay: Inhibition of Candida lusitaniae 2446/I growth for 24 hours in vitro.; format: functional; conditions: Clavispora lusitaniae, 24 h; read-out: MIC; summary of the method: as §1
Candida tropicalis [10] = assay: Inhibition of Candida tropicalis 156 growth for 48 hours in vitro.; format: functional; conditions: Candida tropicalis, 48 h; read-out: MIC; summary of the method: as §1
Trichosporon beigelii [11] = assay: Inhibition of Trichosporon beigelli 1188 for 24 hours in vitro.; format: functional; conditions: Trichosporon beigelii, 24 h; read-out: MIC; summary of the method: as §2
Lichtheimia corymbifera [12] = assay: In vitro inhibition of Absidia corymbifera 272 growth for 24 hours.; format: functional; conditions: Lichtheimia corymbifera, 24 h; read-out: MIC; summary of the method: as §3
Pichia kudriavzevii [13] = assay: Inhibition of Candida krusei E28 growth for 24 hours in vitro.; format: functional; conditions: Pichia kudriavzevii, 24 h; read-out: MIC; summary of the method: as §1
Clavispora lusitaniae [14] = assay: Inhibition of Candida lusitaniae 2446/I growth for 48 hours in vitro.; format: functional; conditions: Clavispora lusitaniae, 48 h; read-out: MIC; summary of the method: as §1
Candida parapsilosis [15] = assay: Inhibition of Candida parapsilosis ATCC 22019 growth for 24 hours in vitro.; format: functional; conditions: Lodderomyces parapsilosis, ATCC 22019, 24 h; read-out: MIC; summary of the method: as §1
[16] = Inhibition of Trichophyton mentagrophytes 445 growth for 72 hours in vitro.; format: functional, Arthroderma benhamiae; conditions: Trichophyton benhamiae, 72 h; read-out: MIC; summary of the method: as §4
Aspergillus fumigatus [17] = assay: Inhibition of Aspergillus fumigatus 231 growth for 48 hours in vitro.; format: functional; conditions: Aspergillus fumigatus, 48 h; read-out: MIC; summary of the method: as §3
Candida albicans [18] = assay: Inhibition of Candida albicans ATCC 90028 for 24 hours in vitro.; format: functional; conditions: Candida albicans, ATCC 90028, 24 h; read-out: MIC; summary of the method: as §1
Candida tropicalis [19] = assay: Inhibition of Candida tropicalis 156 growth for 24 hours in vitro.; format: functional; conditions: Candida tropicalis, 24 h; read-out: MIC; summary of the method: as §1
Nakaseomyces glabratus [20] = assay: Inhibition of Candida glabrata 20/I growth for 48 hours in vitro.; format: functional; conditions: Nakaseomyces glabratus, 48 h; read-out: MIC; summary of the method: as §1
Pichia kudriavzevii [21] = assay: Inhibition of Candida krusei ATCC 6258 growth for 24 hours in vitro.; format: functional; conditions: Pichia kudriavzevii, ATCC 6258, 24 h; read-out: MIC; summary of the method: as §1
Pichia kudriavzevii [22] = assay: Inhibition of Candida krusei ATCC 6258 growth for 48 hours in vitro.; format: functional; conditions: Pichia kudriavzevii, ATCC 6258, 48 h; read-out: MIC; summary of the method: as §1
Candida albicans [23] = assay: Inhibition of Candida albicans ATCC 44859 growth for 48 hours in vitro.; format: functional; conditions: Candida albicans, ATCC 44859, 48 h; read-out: MIC; summary of the method: as §1
Lichtheimia corymbifera [24] = assay: In vitro inhibition of Absidia corymbifera 272 growth for 48 hours.; format: functional; conditions: Lichtheimia corymbifera, 48 h; read-out: MIC; summary of the method: as §3

Row | MIC (Pichia kudriavzevii [1]) | MIC (Candida albicans [2]) | MIC (Trichosporon beigelii [3]) | MIC (Candida albicans [4]) | MIC (Aspergillus fumigatus [5]) | MIC (Nakaseomyces glabratus [6]) | MIC [7] | MIC (Candida parapsilosis [8]) | MIC (Clavispora lusitaniae [9]) | MIC (Candida tropicalis [10]) | MIC (Trichosporon beigelii [11]) | MIC (Lichtheimia corymbifera [12]) | MIC (Pichia kudriavzevii [13]) | MIC (Clavispora lusitaniae [14]) | MIC (Candida parapsilosis [15]) | MIC [16] | MIC (Aspergillus fumigatus [17]) | MIC (Candida albicans [18]) | MIC (Candida tropicalis [19]) | MIC (Nakaseomyces glabratus [20]) | SMILES | further results
1 | 7.81 µM (≈ 2.76 µg/mL) | 0.49 µM (≈ 0.173 µg/mL) | 7.81 µM (≈ 2.76 µg/mL) | 7.81 µM (≈ 2.76 µg/mL) | 0.98 µM (≈ 0.346 µg/mL) | 1.95 µM (≈ 0.689 µg/mL) | 3.91 µM (≈ 1.38 µg/mL) | 15.6 µM (≈ 5.52 µg/mL) | 3.91 µM (≈ 1.38 µg/mL) | 7.81 µM (≈ 2.76 µg/mL) | 7.81 µM (≈ 2.76 µg/mL) | 7.81 µM (≈ 2.76 µg/mL) | 7.81 µM (≈ 2.76 µg/mL) | 7.81 µM (≈ 2.76 µg/mL) | 3.91 µM (≈ 1.38 µg/mL) | 1.95 µM (≈ 0.689 µg/mL) | 3.91 µM (≈ 1.38 µg/mL) | 1.95 µM (≈ 0.689 µg/mL) | 7.81 µM (≈ 2.76 µg/mL) | 1.95 µM (≈ 0.689 µg/mL) | CC(C)(C)C(=O)OCC1C=C(c2ccc(Br)cc2)C(=O)O1 (stereo not given) | MIC (Pichia kudriavzevii [21]): 3.91 µM (≈ 1.38 µg/mL); MIC (Pichia kudriavzevii [22]): 7.81 µM (≈ 2.76 µg/mL); MIC (Candida albicans [23]): 1.95 µM (≈ 0.689 µg/mL); MIC (Lichtheimia corymbifera [24]): 15.6 µM (≈ 5.52 µg/mL)
2 | 7.81 µM (≈ 2.08 µg/mL) | 0.98 µM (≈ 0.261 µg/mL) | 15.6 µM (≈ 4.17 µg/mL) | 7.81 µM (≈ 2.08 µg/mL) | 1.95 µM (≈ 0.52 µg/mL) | < 0.98 µM | 1.95 µM (≈ 0.52 µg/mL) | 7.81 µM (≈ 2.08 µg/mL) | 3.91 µM (≈ 1.04 µg/mL) | 15.6 µM (≈ 4.17 µg/mL) | 3.91 µM (≈ 1.04 µg/mL) | 3.91 µM (≈ 1.04 µg/mL) | 7.81 µM (≈ 2.08 µg/mL) | 7.81 µM (≈ 2.08 µg/mL) | 7.81 µM (≈ 2.08 µg/mL) | 1.95 µM (≈ 0.52 µg/mL) | 3.91 µM (≈ 1.04 µg/mL) | 3.91 µM (≈ 1.04 µg/mL) | 7.81 µM (≈ 2.08 µg/mL) | 0.98 µM (≈ 0.261 µg/mL) | CC(=O)OCC1C=C(c2cccc(Cl)c2)C(=O)O1 (stereo not given) | MIC (Pichia kudriavzevii [21]): 3.91 µM (≈ 1.04 µg/mL); MIC (Pichia kudriavzevii [22]): 7.81 µM (≈ 2.08 µg/mL); MIC (Candida albicans [23]): 3.91 µM (≈ 1.04 µg/mL); MIC (Lichtheimia corymbifera [24]): 7.81 µM (≈ 2.08 µg/mL)
3 | > 1000 µM | 31.2 µM (≈ 7.02 µg/mL) | 1000 µM (≈ 225 µg/mL) | 250 µM (≈ 56.2 µg/mL) | 31.2 µM (≈ 7.02 µg/mL) | 62.5 µM (≈ 14 µg/mL) | 15.6 µM (≈ 3.51 µg/mL) | 1000 µM (≈ 225 µg/mL) | 250 µM (≈ 56.2 µg/mL) | > 1000 µM | 250 µM (≈ 56.2 µg/mL) | 125 µM (≈ 28.1 µg/mL) | 1000 µM (≈ 225 µg/mL) | 1000 µM (≈ 225 µg/mL) | 500 µM (≈ 112 µg/mL) | 15.6 µM (≈ 3.51 µg/mL) | 125 µM (≈ 28.1 µg/mL) | 250 µM (≈ 56.2 µg/mL) | 500 µM (≈ 112 µg/mL) | 62.5 µM (≈ 14 µg/mL) | O=C1OC(CO)C=C1c1cccc(Cl)c1 (stereo not given) | MIC (Pichia kudriavzevii [21]): 1000 µM (≈ 225 µg/mL); MIC (Pichia kudriavzevii [22]): > 1000 µM; MIC (Candida albicans [23]): 62.5 µM (≈ 14 µg/mL); MIC (Lichtheimia corymbifera [24]): 500 µM (≈ 112 µg/mL)
4 | 15.6 µM (≈ 4.83 µg/mL) | < 0.98 µM | 15.6 µM (≈ 4.83 µg/mL) | 7.81 µM (≈ 2.41 µg/mL) | < 0.98 µM | < 0.98 µM | 1.95 µM (≈ 0.602 µg/mL) | 15.6 µM (≈ 4.83 µg/mL) | 3.91 µM (≈ 1.21 µg/mL) | 15.6 µM (≈ 4.83 µg/mL) | 3.91 µM (≈ 1.21 µg/mL) | 7.81 µM (≈ 2.41 µg/mL) | 7.81 µM (≈ 2.41 µg/mL) | 7.81 µM (≈ 2.41 µg/mL) | 7.81 µM (≈ 2.41 µg/mL) | 1.95 µM (≈ 0.602 µg/mL) | 3.91 µM (≈ 1.21 µg/mL) | 3.91 µM (≈ 1.21 µg/mL) | 7.81 µM (≈ 2.41 µg/mL) | < 0.98 µM | CC(C)(C)C(=O)OCC1C=C(c2cccc(Cl)c2)C(=O)O1 (stereo not given) | MIC (Pichia kudriavzevii [21]): 7.81 µM (≈ 2.41 µg/mL); MIC (Pichia kudriavzevii [22]): 7.81 µM (≈ 2.41 µg/mL); MIC (Candida albicans [23]): 3.91 µM (≈ 1.21 µg/mL); MIC (Lichtheimia corymbifera [24]): 15.6 µM (≈ 4.83 µg/mL)
5 | 7.81 µM (≈ 3.11 µg/mL) | 0.12 µM (≈ 0.0477 µg/mL) | 7.81 µM (≈ 3.11 µg/mL) | 3.91 µM (≈ 1.55 µg/mL) | 0.98 µM (≈ 0.39 µg/mL) | 0.98 µM (≈ 0.39 µg/mL) | 0.98 µM (≈ 0.39 µg/mL) | 3.91 µM (≈ 1.55 µg/mL) | 1.95 µM (≈ 0.775 µg/mL) | 3.91 µM (≈ 1.55 µg/mL) | 1.95 µM (≈ 0.775 µg/mL) | 15.6 µM (≈ 6.22 µg/mL) | 3.91 µM (≈ 1.55 µg/mL) | 3.91 µM (≈ 1.55 µg/mL) | 1.95 µM (≈ 0.775 µg/mL) | 0.98 µM (≈ 0.39 µg/mL) | 3.91 µM (≈ 1.55 µg/mL) | 1.95 µM (≈ 0.775 µg/mL) | 1.95 µM (≈ 0.775 µg/mL) | 0.98 µM (≈ 0.39 µg/mL) | O=C1OC(COC(=O)c2ccc(Cl)cc2)C=C1c1ccc(Cl)c(Cl)c1 (stereo not given) | MIC (Pichia kudriavzevii [21]): 3.91 µM (≈ 1.55 µg/mL); MIC (Pichia kudriavzevii [22]): 7.81 µM (≈ 3.11 µg/mL); MIC (Candida albicans [23]): 1.95 µM (≈ 0.775 µg/mL); MIC (Lichtheimia corymbifera [24]): 31.2 µM (≈ 12.4 µg/mL)
